Consider 17 compounds from ChEMBL document CHEMBL1147411, “7-Hydroxynaphthalen-1-yl-urea and -amide antagonists of human vanilloid receptor 1” (Bioorg Med Chem Lett, 2004).

Each structure is given as a SMILES string.

In test [1] the target is T1, Transient receptor potential cation channel subfamily V member 1 (Homo sapiens, UniProt Q8NER1). In words: Binding affinity towards cloned human vanilloid receptor subtype 1 in HEK293 cell membranes using [3H]RTX as radioligand. In short, it runs like this:
(§1)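 Human VR1 stably expressed in HEK293 cells. Membranes were made by homogenizing, spinning at 3000 rpm for 10 min, and spinning the supernatant at 18,000 rpm for 20 min. Binding was 60 min at 37 °C with 0.3–0.6 nM [3H]-RTX in HEPES buffer pH 7.4. Samples were ice-cooled, given α-acid glycoprotein, centrifuged, and the pellet counted. Nonspecific binding used 200 nM unlabeled RTX. Percent inhibition calculated; Ki by Cheng–Prusoff.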

For test [2], the target named is T1, Transient receptor potential cation channel subfamily V member 1. Nature of the test: Functional antagonistic activity against human vanilloid receptor subtype 1 in HEK293 cell […] as inhibition of agonist-induced increases in intracellular [Ca2+] levels. It counts as cell-based. The essentials: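 Fluo-3/AM-loaded hVR1/HEK cells were read by FLIPR. Cells were incubated with compound, then challenged with capsaicin at a concentration giving ~80% maximal response. IC50 came from the inhibition of the capsaicin-induced Ca2+ rise.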

The target is the same in test [3]. In words: Displacement of [3H]RTX binding to human vanilloid receptor subtype 1 expressed in HEK293 cell membranes at 10 uM. The essentials: as §1
For test [4] the target is unchanged. In words: Increased [Ca2+] influx in HEK293 cell […] human vanilloid receptor subtype 1 (inactive). It is filed as functional, cell-based. The essentials:
(§2)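 hVR1/HEK cells on poly-D-lysine-coated plates were loaded with Fluo-3/AM for 1 h after 2 days. Cells received single compound concentrations, and intracellular Ca2+ was read by FLIPR for 3 min. Capsaicin was then added at […] final to fully activate VR1.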

For test [5] the target is unchanged. Nature of the test: Displacement of [3H]-RTX binding to human vanilloid receptor subtype 1 expressed in HEK293 cell membranes (inactive). The essentials:
as §1
A general note: In a radioligand displacement assay an active substance lowers the binding of a labelled ligand.

Test [6] has the same target. Nature of the test: Increased [Ca2+] influx in HEK293 cell […] human vanilloid receptor subtype 1. It counts as functional, cell-based. In short, it runs like this: as §2

As a reminder, the Ki is the dissociation constant of the complex between target and ligand, obtained from inhibition or displacement. High values mean weaker binding, low ones tighter binding. In general, IC50 refers to the point on the concentration scale where inhibition reaches its midpoint. For orientation: inhibition means the percentage by which the read-out fell short of the control. The low end stands for a response near the control, the high end for a response far below the control. One may read the EC50 as the concentration at which the effect is half-maximal.

T1 sequence (Q8NER1 whole entry): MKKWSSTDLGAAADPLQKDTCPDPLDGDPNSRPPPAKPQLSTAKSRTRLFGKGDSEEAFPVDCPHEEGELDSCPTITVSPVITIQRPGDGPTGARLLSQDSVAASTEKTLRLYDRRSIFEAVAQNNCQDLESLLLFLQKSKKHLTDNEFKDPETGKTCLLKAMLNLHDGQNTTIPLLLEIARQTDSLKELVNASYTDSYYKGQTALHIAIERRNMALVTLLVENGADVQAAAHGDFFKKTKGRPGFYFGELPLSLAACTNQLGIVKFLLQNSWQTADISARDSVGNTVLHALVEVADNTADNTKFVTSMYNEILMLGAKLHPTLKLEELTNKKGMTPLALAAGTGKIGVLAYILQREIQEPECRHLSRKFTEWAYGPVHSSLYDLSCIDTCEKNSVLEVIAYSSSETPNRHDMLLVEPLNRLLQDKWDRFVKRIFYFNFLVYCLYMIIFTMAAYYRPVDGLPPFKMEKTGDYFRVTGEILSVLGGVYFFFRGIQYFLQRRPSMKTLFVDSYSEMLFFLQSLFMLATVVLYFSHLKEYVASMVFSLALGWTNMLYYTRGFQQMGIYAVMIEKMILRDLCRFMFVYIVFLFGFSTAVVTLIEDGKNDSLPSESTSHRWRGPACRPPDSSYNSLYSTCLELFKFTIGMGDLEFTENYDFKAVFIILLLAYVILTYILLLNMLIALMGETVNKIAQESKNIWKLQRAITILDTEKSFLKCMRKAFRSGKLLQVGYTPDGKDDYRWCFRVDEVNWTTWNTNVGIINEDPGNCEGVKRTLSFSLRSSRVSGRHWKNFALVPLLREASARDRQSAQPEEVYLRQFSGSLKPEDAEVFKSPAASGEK

`O=C(NCCc1ccc(Cl)c(Cl)c1)Nc1cccc2ccc(O)cc12` came in with a Ki in test [1] of 1 nM. For the same compound, in test [2], the IC50 was 90 nM.

On to `O=C(CCc1ccc(Cl)cc1)Nc1cccc2ccc(O)cc12`, for which the Ki in test [1] came to 9.8 nM. For the same compound, the IC50 in test [2] came to 21 nM. For the compound `O=C(CCc1ccc(Cl)c(Cl)c1)Nc1cccc2ccc(O)cc12`, the Ki in test [1] amounted to 4.6 nM. In test [2], this compound registered an IC50 of 17 nM. `O=C(Nc1cccc2ccc(O)cc12)c1ccc(Cl)cc1` came in with an IC50 in test [2] of 320 nM. The same compound gave an inhibition in test [3] of 28%.

Compound `O=C(NCc1ccc(Cl)c(Cl)c1)Nc1cccc2ccc(O)cc12` returned a Ki in test [1] of 2 nM. Moreover, the IC50 in test [2] was 15 nM. Take `O=C(NCc1ccc(OC(F)(F)F)cc1)Nc1cccc2ccc(O)cc12`: the Ki in test [1] stood at 1 nM. In addition, the IC50 in test [2] was 27 nM. For `O=C(Cc1ccc(Cl)c(Cl)c1)Nc1cccc2ccc(O)cc12`, the IC50 in test [2] worked out at 770 nM.

On to `O=C(Nc1cccc2ccc(O)cc12)N(Cc1ccccc1)Cc1ccccc1`, for which, in test [4], the IC50 was over 10000 nM. Consider `Oc1cc2c(cc1O)CN(C(=S)NCCc1ccc(Cl)cc1)CCC2` [CAPSAZEPINE], for which the Ki in test [1] was 120 nM. This compound also returned an IC50 in test [2] of 100 nM. In turn, `O=C(NCc1ccc(C(F)(F)F)cc1)Nc1cccc2ccc(O)cc12` had an inhibitory constant (Ki) in test [1] of 1 nM. The compound further registered an IC50 in test [2] of 4 nM. The compound `CN(Cc1ccccc1)C(=O)Nc1cccc2ccc(O)cc12` had an IC50 in test [4] of over 10000 nM. In test [5], this compound gave a Ki of over 10000 nM. `O=C(Nc1cccc2ccc(O)cc12)Oc1ccccc1` displayed an IC50 in test [2] of 6300 nM. In addition, in test [5], the Ki is over 10000 nM. Turning to `CC(NC(=O)Nc1cccc2ccc(O)cc12)c1ccc(C(F)(F)F)cc1` (stereo not drawn), the Ki in test [1] was determined as 4 nM.

As to `O=C(NCc1ccccc1)Nc1cccc2ccc(O)cc12`, the IC50 in test [2] turned out to be 45 nM. Take `O=C(NCCSCc1cccc(C(F)(F)F)c1)N1CCSCC1`: a half-maximal effect in test [6] (EC50) was put at 390 nM. For the compound `O=C(NCc1cccc(C(F)(F)F)c1)Nc1cccc2ccc(O)cc12`, the affinity in test [1] corresponds to a Ki of 2.1 nM. For the same compound, in test [2], the IC50 came out at 26 nM. Take `O=C(NCc1ccc(F)c(F)c1)Nc1cccc2ccc(O)cc12`: affinity in test [1] was put at a Ki of 7 nM.
